The values below come from ChEMBL document CHEMBL3774303, “Discovery of novel pyrrolo[2,3-b]pyridine derivatives bearing 1,2,3-triazole moiety as c-Met kinase inhibitors” (Bioorg Med Chem Lett, 2016).

The structures appear in SMILES notation.

The test system of one experiment is MCF7. Description: Cytotoxicity against human MCF7 cells assessed as reduction in cell growth after 72 hrs by MTT assay. The class given is functional, cell-based. The following applies: MCF7, 72 h. In short, it runs like this: (§1)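 Cells grown in MEM with 10% FBS were seeded at about 4 × 10³ cells/well and held 24 h at 37 °C in 5% CO₂. Compounds were then added and cells cultured 72 h. IC50 is the average of triplicate determinations.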
(In general: Tetrazolium dyes change colour on reduction, which living cells bring about.)

Experiment [1] addresses Hepatocyte growth factor receptor (Homo sapiens, UniProt P08581). Description: Inhibition of cMet (unknown origin) using poly (Glu, Tyr) 4:1 as substrate after 30 mins by HTRF assay. On the technique in general: Time-resolved FRET reads energy transfer from a long-lived donor to a nearby acceptor.
Experiment [2] in a line: Cytotoxicity against human PC3 cells assessed as reduction in cell growth after 72 hrs by MTT assay. The following applies: PC-3, 72 h. The class given is functional, cell-based. Summed up:
as §1

Another experiment relates to A549. Briefly: Cytotoxicity against human A549 cells assessed as reduction in cell growth after 72 hrs by MTT assay. The following applies: A549, 72 h.
Experiment [3] has as its target Platelet-derived growth factor receptor beta (Homo sapiens, UniProt P09619). Briefly: Inhibition of PDGFRbeta (unknown origin) using poly (Glu, Tyr) 4:1 as substrate after 30 mins by HTRF assay. Summed up: (§2)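 HTRF tyrosine-kinase assay with purified enzyme on preloaded poly(Glu,Tyr) 4:1 substrate (20 μg/mL). ATP was added from a 10 mM solution in HEPES buffer (50 mM, pH 7.0, with Mg²⁺, Mn²⁺, DTT, 0.1% NaN₃), and compounds in 1% DMSO.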

Experiment [4] deals with Mast/stem cell growth factor receptor Kit (Homo sapiens, UniProt P10721). Briefly: Inhibition of cKit (unknown origin) using poly (Glu, Tyr) 4:1 as substrate after 30 mins by HTRF assay. In short, it runs like this: as §2
The target in experiment [5] is T1, Receptor-type tyrosine-protein kinase FLT3 (Homo sapiens, UniProt P36888).
T1 sequence (P36888 whole entry): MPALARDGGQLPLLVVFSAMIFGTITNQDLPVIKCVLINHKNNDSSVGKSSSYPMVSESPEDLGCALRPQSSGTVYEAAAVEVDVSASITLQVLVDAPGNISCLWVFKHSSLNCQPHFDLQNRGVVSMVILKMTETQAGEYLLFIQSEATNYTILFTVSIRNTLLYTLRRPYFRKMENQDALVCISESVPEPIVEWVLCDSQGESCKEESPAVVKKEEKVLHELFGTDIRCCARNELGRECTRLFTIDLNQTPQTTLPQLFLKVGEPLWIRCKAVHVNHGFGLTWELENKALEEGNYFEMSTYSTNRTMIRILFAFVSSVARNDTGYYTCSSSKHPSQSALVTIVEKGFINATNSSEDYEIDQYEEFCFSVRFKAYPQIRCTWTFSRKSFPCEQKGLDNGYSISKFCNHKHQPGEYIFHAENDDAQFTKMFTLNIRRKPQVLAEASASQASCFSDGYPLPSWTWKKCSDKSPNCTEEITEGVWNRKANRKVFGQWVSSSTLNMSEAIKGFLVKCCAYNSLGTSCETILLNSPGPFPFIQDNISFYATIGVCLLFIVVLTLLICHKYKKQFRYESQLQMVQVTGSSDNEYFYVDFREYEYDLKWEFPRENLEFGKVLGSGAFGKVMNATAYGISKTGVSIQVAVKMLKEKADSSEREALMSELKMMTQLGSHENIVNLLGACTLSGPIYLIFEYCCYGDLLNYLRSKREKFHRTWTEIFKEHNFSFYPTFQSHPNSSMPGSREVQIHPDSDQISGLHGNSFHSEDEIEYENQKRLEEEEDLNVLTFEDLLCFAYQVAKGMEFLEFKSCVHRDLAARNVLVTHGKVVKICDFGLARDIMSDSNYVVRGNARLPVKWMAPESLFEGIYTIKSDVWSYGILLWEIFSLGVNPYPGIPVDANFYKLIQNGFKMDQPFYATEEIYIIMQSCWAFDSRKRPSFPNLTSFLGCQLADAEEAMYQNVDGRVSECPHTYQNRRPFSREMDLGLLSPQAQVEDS
Briefly: Inhibition of FLT3 (unknown origin) using poly (Glu, Tyr) 4:1 as substrate after 30 mins by HTRF assay. In short, it runs like this: as §2

A further experiment deals with HT-29. Description: Cytotoxicity against human HT-29 cells assessed as reduction in cell growth after 72 hrs by MTT assay. The following applies: HT-29, 72 h.
Experiment [6] addresses Vascular endothelial growth factor receptor 2 (Homo sapiens, UniProt P35968). Description: Inhibition of KDR (unknown origin) using poly (Glu, Tyr) 4:1 as substrate after 30 mins by HTRF assay. In short, it runs like this: as §2

Sequence of Mast/stem cell growth factor receptor Kit (P10721 whole entry): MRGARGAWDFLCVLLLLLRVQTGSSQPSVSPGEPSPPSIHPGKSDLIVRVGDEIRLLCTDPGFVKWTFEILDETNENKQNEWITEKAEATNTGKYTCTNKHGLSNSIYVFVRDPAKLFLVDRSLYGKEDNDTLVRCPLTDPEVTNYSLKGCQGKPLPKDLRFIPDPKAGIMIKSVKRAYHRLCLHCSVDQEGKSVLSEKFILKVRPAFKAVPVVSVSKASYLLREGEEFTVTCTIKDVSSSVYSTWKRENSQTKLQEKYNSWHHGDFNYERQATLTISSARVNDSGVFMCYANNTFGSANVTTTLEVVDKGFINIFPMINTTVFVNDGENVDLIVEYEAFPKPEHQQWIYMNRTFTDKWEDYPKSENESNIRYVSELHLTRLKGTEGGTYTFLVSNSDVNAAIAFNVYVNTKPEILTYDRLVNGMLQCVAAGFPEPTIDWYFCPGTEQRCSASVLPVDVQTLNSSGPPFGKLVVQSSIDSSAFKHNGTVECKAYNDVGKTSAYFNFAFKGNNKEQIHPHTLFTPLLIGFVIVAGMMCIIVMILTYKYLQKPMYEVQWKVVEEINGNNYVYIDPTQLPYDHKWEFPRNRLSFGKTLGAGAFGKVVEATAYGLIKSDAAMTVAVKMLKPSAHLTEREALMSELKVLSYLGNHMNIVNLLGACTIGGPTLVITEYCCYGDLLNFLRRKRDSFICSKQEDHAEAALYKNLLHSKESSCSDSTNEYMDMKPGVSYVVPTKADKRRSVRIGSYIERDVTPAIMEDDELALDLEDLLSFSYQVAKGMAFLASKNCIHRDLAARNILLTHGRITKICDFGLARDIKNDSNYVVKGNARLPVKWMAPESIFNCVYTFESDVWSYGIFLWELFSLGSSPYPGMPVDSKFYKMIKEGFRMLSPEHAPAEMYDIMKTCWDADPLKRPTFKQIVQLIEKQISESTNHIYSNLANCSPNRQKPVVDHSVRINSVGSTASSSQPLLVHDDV
Sequence of Platelet-derived growth factor receptor beta (P09619 whole entry): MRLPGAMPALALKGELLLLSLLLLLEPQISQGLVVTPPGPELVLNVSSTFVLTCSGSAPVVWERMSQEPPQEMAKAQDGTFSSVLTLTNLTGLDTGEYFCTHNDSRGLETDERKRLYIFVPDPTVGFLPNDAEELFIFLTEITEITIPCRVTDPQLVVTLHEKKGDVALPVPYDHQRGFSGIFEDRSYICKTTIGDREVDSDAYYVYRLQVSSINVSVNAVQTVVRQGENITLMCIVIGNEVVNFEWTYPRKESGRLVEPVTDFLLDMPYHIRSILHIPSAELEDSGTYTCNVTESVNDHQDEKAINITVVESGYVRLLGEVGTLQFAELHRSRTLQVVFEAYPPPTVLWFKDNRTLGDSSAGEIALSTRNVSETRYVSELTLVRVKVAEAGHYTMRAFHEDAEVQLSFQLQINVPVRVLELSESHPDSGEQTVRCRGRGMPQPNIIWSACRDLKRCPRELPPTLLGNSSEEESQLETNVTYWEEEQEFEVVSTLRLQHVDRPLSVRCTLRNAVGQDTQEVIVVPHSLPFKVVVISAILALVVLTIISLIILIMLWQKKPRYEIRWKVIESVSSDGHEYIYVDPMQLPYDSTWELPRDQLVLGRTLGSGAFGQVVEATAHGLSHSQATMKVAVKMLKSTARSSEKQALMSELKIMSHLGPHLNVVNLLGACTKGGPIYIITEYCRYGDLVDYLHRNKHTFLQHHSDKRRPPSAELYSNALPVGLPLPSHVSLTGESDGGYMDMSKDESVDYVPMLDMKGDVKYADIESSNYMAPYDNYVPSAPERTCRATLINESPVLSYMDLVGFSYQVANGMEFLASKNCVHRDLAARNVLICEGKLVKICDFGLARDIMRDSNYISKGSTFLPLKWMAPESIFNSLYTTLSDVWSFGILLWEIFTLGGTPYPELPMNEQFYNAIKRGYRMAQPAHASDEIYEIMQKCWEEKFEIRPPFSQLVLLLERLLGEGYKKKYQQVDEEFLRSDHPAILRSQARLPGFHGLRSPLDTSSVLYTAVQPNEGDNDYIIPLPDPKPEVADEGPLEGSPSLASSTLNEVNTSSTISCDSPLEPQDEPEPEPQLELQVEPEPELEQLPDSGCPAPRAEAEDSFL
Sequence of Hepatocyte growth factor receptor (P08581 whole entry): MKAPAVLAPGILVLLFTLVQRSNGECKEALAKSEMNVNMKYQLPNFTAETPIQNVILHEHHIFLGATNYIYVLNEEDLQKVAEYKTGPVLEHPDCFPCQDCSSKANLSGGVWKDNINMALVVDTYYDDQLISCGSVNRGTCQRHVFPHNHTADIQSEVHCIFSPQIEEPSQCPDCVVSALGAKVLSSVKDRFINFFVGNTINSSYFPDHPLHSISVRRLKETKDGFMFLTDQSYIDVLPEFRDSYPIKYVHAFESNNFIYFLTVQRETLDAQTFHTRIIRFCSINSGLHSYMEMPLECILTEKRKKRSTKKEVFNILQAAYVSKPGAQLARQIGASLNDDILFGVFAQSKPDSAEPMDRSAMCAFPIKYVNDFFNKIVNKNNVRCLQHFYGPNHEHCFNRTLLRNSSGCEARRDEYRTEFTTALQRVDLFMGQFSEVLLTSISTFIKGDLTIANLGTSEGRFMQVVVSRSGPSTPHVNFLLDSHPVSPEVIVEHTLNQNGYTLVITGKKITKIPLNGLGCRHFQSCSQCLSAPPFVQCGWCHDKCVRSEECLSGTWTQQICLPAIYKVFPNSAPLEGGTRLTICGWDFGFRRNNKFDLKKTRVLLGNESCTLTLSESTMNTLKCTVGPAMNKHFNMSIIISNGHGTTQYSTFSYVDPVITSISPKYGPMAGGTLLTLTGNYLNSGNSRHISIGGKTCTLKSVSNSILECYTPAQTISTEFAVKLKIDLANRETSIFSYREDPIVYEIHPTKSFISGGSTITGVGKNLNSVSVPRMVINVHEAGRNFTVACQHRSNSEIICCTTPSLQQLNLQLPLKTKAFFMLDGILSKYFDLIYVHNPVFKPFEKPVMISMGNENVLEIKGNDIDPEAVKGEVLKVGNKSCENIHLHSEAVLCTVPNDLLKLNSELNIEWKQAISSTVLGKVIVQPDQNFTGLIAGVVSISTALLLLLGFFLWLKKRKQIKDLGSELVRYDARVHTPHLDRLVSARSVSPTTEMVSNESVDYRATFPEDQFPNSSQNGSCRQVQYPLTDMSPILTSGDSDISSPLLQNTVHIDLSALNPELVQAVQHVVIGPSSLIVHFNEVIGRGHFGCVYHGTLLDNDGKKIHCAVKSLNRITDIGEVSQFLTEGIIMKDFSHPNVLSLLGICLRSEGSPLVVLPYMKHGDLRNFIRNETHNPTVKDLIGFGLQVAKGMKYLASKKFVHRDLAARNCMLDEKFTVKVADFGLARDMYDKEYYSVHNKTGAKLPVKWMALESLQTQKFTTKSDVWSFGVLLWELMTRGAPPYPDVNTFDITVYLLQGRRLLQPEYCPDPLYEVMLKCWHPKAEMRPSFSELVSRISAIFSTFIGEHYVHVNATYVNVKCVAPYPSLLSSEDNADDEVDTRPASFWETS
Sequence of Vascular endothelial growth factor receptor 2 (P35968 whole entry): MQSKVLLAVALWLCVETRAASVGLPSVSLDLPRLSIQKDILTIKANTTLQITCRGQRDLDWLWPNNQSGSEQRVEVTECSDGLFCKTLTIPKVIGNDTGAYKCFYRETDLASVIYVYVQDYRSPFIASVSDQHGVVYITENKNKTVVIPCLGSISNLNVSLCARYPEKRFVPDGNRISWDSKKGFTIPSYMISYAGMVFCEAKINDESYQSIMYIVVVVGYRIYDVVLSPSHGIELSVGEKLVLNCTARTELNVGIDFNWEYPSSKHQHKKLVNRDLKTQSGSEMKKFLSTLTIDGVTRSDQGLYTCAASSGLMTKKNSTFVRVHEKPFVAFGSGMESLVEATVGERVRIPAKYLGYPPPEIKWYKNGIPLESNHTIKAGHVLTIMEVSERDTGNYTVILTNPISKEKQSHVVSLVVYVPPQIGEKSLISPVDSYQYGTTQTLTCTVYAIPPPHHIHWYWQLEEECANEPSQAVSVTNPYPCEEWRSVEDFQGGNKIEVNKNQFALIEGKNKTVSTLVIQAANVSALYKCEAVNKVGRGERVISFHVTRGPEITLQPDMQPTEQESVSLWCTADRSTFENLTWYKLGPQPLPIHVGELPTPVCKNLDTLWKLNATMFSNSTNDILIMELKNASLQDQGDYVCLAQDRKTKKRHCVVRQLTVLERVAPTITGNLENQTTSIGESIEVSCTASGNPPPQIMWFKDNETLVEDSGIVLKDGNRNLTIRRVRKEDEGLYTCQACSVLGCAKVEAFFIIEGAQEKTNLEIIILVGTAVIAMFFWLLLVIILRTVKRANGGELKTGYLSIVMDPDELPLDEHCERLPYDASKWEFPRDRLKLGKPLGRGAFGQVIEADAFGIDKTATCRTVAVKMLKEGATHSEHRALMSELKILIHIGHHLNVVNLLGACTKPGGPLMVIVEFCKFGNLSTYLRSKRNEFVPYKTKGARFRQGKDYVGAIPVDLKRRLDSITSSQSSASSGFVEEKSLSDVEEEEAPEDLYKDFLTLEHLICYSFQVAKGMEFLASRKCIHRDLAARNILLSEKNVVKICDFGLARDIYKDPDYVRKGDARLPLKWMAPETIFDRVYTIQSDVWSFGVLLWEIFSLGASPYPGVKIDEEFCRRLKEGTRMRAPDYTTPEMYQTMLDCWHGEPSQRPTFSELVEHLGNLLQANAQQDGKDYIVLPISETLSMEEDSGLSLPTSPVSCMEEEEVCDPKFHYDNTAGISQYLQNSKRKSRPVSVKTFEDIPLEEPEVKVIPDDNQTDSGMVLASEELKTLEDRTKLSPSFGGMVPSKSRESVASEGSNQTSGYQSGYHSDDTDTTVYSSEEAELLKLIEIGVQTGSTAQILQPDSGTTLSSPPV

By IC50 is commonly meant the concentration that gives 50% inhibition. With `O=C(Nc1ccc(Oc2ccnc3[nH]ccc23)c(F)c1)c1nnn(-c2ccc(F)cc2)c1C(F)(F)F`, the IC50 with MCF7 turned out to be 110 nM; in [1], 1.68 nM; in [2], 1520 nM; with A549, 82 nM; in experiment [3], 4.57 nM; in experiment [4], 325 nM. The IC50 in experiment [5] was determined as 2.06 nM; with HT-29, 29 nM; in experiment [6], 86.2 nM.

Consider `O=C(Nc1ccc(Oc2ccnc3[nH]ccc23)c(F)c1)c1nnn(-c2ccccc2F)c1C(F)(F)F`, for which the IC50 in the experiment on MCF7 came to 280 nM; in experiment [2] it was 2130 nM; in the experiment with A549, 190 nM; with HT-29, 73 nM.

Consider `Cc1c(C(=O)Nc2ccc(Oc3ccnc4[nH]ccc34)c(F)c2)nnn1-c1ccc(F)cc1`, for which the IC50 in the experiment on MCF7 was found to be 170 nM; in [2] it was 4350 nM; in the experiment with A549 it was 150 nM; in the experiment with HT-29, 120 nM.

With `COc1ccc(-n2nnc(C(=O)Nc3ccc(Oc4ccnc5[nH]ccc45)cc3)c2C(F)(F)F)cc1`, the IC50 was 580 nM with MCF7, 4850 nM in experiment [2], 460 nM with A549 and 290 nM with HT-29.

Take `O=C(Nc1ccc(Oc2ccnc3[nH]ccc23)cc1)c1nnn(-c2ccc(Cl)c(C(F)(F)F)c2)c1C(F)(F)F`: the IC50 was found to be 2340 nM in the experiment on A549 and 1530 nM in the experiment with HT-29.

On to `Cc1c(C(=O)Nc2ccc(Oc3ccnc4[nH]ccc34)cc2)nnn1-c1ccc(F)c(Cl)c1`, for which the IC50 with MCF7 is 6310 nM; in experiment [2] it was 12600 nM; in the experiment on A549 it was 980 nM; with HT-29, 2180 nM.

Regarding `Cc1c(C(=O)Nc2ccc(Oc3ccnc4[nH]ccc34)c(F)c2)nnn1-c1ccccc1`, the IC50 with MCF7 was 350 nM; in experiment [2] it was 2340 nM; in the experiment on A549, 360 nM; with HT-29, 290 nM.

On to `Cc1c(C(=O)Nc2ccc(Oc3ccnc4[nH]ccc34)c(F)c2)nnn1-c1ccc(F)c(Cl)c1`, for which the IC50 amounted to 730 nM with A549 and 1060 nM with HT-29.

As for `O=C(Nc1ccc(Oc2ccnc3[nH]ccc23)cc1)c1nnn(-c2ccc(F)cc2)c1C(F)(F)F`, the IC50 stood at 210 nM in the experiment on MCF7, 2830 nM in experiment [2], 180 nM in the experiment on A549 and 93 nM with HT-29.

Regarding `O=C(Nc1ccc(Oc2ccnc3[nH]ccc23)cc1)c1nnn(-c2ccccc2F)c1C(F)(F)F`, the IC50 with MCF7 was 290 nM; in experiment [2], 3690 nM; in the experiment with A549 it was 210 nM; in the experiment with HT-29, 120 nM.

For `O=C(Nc1ccc(Oc2ccnc3[nH]ccc23)c(F)c1)c1nnn(-c2ccccc2)c1C(F)(F)F`, the IC50 in the experiment with MCF7 turned out to be 1150 nM; in experiment [2], 2320 nM; in the experiment on A549 it was 220 nM; with HT-29, 91 nM.

As for `COc1ccc(-n2nnc(C(=O)Nc3ccc(Oc4ccnc5[nH]ccc45)c(F)c3)c2C(F)(F)F)cc1`, the IC50 in the experiment with MCF7 amounted to 510 nM; in [2], 1850 nM; in the experiment on A549 it was 360 nM; with HT-29 it was 290 nM.

Take `Cc1c(C(=O)Nc2ccc(Oc3ccnc4[nH]ccc34)c(F)c2)nnn1-c1ccccc1F`: the IC50 is 420 nM in the experiment on MCF7, 3240 nM in experiment [2], 390 nM in the experiment on A549 and 180 nM in the experiment on HT-29.

Regarding `O=C(Nc1ccc(Oc2ccnc3[nH]ccc23)cc1)c1nnn(-c2ccccc2)c1C(F)(F)F`, the IC50 came out at 260 nM in the experiment with MCF7, 3570 nM in experiment [2], 290 nM with A549 and 190 nM in the experiment on HT-29.

Consider `COc1ccc(-n2nnc(C(=O)Nc3ccc(Oc4ccnc5[nH]ccc45)c(F)c3)c2C)cc1`, for which the results for the IC50 in the experiment on A549 and with HT-29 were 710 nM and 590 nM, respectively.

Consider `O=C(Nc1ccc(Oc2ccnc3[nH]ccc23)c(F)c1)c1nnn(-c2ccc(F)c(F)c2)c1C(F)(F)F`, for which the IC50 came to 590 nM in the experiment with MCF7, 2480 nM in experiment [2], 350 nM in the experiment on A549 and 320 nM in the experiment on HT-29.

Regarding `Cc1c(C(=O)Nc2ccc(Oc3ccnc4[nH]ccc34)cc2)nnn1-c1ccccc1F`, the IC50 worked out at 280 nM in the experiment with MCF7, 3450 nM in experiment [2], 320 nM in the experiment on A549 and 360 nM in the experiment with HT-29.

Regarding `Cc1c(C(=O)Nc2ccc(Oc3ccnc4[nH]ccc34)c(F)c2)nnn1-c1ccc(Cl)c(C(F)(F)F)c1`, the half-inhibitory concentration (IC50) with A549 was found to be 2370 nM; with HT-29, 1120 nM.

As for `COc1ccc(-n2nnc(C(=O)Nc3ccc(Oc4ccnc5[nH]ccc45)cc3)c2C)cc1`, the IC50 with A549 came to 2420 nM; in the experiment on HT-29, 1160 nM.

With `Cc1c(C(=O)Nc2ccc(Oc3ccnc4[nH]ccc34)cc2)nnn1-c1ccc(F)cc1`, the IC50 is 390 nM in the experiment on MCF7, 3450 nM in experiment [2], 220 nM in the experiment on A549 and 180 nM with HT-29.

Regarding `O=C(Nc1ccc(Oc2ccnc3[nH]ccc23)cc1)c1nnn(-c2ccc(F)c(Cl)c2)c1C(F)(F)F`, the IC50 in the experiment on A549 was found to be 1120 nM; with HT-29 it was 1020 nM.

In the case of `O=C(Nc1ccc(Oc2ccnc3[nH]ccc23)c(F)c1)c1nnn(-c2ccc(F)c(Cl)c2)c1C(F)(F)F`, the IC50 in the experiment on A549 was found to be 820 nM; in the experiment with HT-29 it was 630 nM.

As to `Cc1c(C(=O)Nc2ccc(Oc3ccnc4[nH]ccc34)cc2)nnn1-c1ccccc1`, the IC50 came to 320 nM with MCF7, 7260 nM in [2], 420 nM in the experiment on A549 and 350 nM in the experiment with HT-29.

As for `O=C(Nc1ccc(Oc2ccnc3[nH]ccc23)cc1)c1nnn(-c2ccc(F)c(F)c2)c1C(F)(F)F`, the IC50 in the experiment on MCF7 is 690 nM; in experiment [2] it was 7310 nM; in the experiment with A549, 790 nM; with HT-29, 520 nM.

Consider `O=C(Nc1ccc(Oc2ccnc3[nH]ccc23)c(F)c1)c1nnn(-c2ccc(Cl)c(C(F)(F)F)c2)c1C(F)(F)F`, for which the IC50 was 1290 nM in the experiment with A549 and 1050 nM with HT-29.

With `Cc1c(C(=O)Nc2ccc(Oc3ccnc4[nH]ccc34)c(F)c2)nnn1-c1ccc(F)c(F)c1`, the IC50 in the experiment with MCF7 came to 820 nM; in experiment [2], 6540 nM; with A549, 570 nM; with HT-29, 610 nM.

On to `Cc1c(C(=O)Nc2ccc(Oc3ccnc4[nH]ccc34)cc2)nnn1-c1ccc(F)c(F)c1`, for which the IC50 in the experiment with A549 was determined as 2260 nM; in the experiment on HT-29, 1070 nM.

With `Cc1c(C(=O)Nc2ccc(Oc3ccnc4[nH]ccc34)cc2)nnn1-c1ccc(Cl)c(C(F)(F)F)c1`, the IC50 in the experiment with MCF7 came out at 8410 nM; in [2], 10900 nM; in the experiment with A549, 2830 nM; in the experiment on HT-29, 3290 nM.
